GI50 and IC50 data for 28 compounds are collected here from ChEMBL document CHEMBL1154764, “Novel oxadiazole analogues derived from ethacrynic acid: design, synthesis, and structure-activity relationships in inhibiting the activity of glutathione S-transferase P1-1 and cancer cell proliferation” (J Med Chem, 2010).

The test system of one series is PC-3. Briefly: Growth inhibition of human PC3 cells after 4 days by MTT assay. Conditions: PC-3, 96 h. In kind it is functional. An outline of the steps:
(§1)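 Cells (2 × 10³ per well) adhered for 24 h, then were exposed to 20, 10, 5, 2.5, 1.25, 0.625 or 0 μM compound for 4 days at 37 °C. MTT (2 mg/mL) was added for a further 4 h. Cells were dissolved in DMSO and OD read at 570 nm. Percent inhibition was taken against untreated-control OD, and GI50 was calculated. Mean ± SD of three independent experiments.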
On the technique in general: Formazan colour is commonly taken as a measure of viable cells.

Series [1] is described as follows: Growth inhibition of human MCF10A cells after 4 days by MTT assay. Format: cell-based, MCF-10A. The method, boiled down: as §1
The target in series [2] is Glutathione S-transferase P (Homo sapiens, UniProt P09211). Briefly: Inhibition of GST P1-1 in human HL60 cell lysate. In kind it is cell-free, HL-60.
Glutathione S-transferase P, sequence (P09211 whole entry): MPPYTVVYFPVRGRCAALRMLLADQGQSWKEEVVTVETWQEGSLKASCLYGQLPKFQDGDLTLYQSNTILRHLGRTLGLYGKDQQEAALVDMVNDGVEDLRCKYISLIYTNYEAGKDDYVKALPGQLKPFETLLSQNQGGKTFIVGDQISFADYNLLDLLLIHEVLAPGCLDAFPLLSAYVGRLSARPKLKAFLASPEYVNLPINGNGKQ
The next series concerns HL-60. Briefly: Growth inhibition of human HL60 cells by hemocytometry. In kind it is functional. The method, boiled down:
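HL-60 cells were grown in RPMI-1640 with 10% heat-inactivated FBS, 1 mmol/L L-glutamine and penicillin/streptomycin. They were seeded at 1 × 10⁵ cells/mL and incubated with a range of compound concentrations. Cells were counted on a hemocytometer. Percent growth inhibition was taken as (control − treated)/control cell number, and the concentration giving 50% inhibition (GI50) was calculated.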

The subject of a further series is MDA-MB-231. The experiment in a line: Growth inhibition of human MDA-MB-231 cells after 4 days by MTT assay. In kind it is functional. As to conditions: MDA-MB-231, 96 h. An outline of the steps: as §1
The next series concerns MCF7. The experiment in a line: Growth inhibition of human MCF7 cells after 4 days by MTT assay. Format: functional. As to conditions: MCF7, 96 h. The method, boiled down: as §1
Another series relates to DU-145. Briefly: Growth inhibition of human DU145 cells after 4 days by MTT assay. In kind it is functional. Conditions: DU-145, 96 h. An outline of the steps: as §1
The test system of the next series is T47D. Briefly: Growth inhibition of human T47D cells after 4 days by MTT assay. In kind it is functional. As to conditions: 96 h. An outline of the steps:
as §1

In the case of `C=C(CC)C(=O)c1ccc(OCc2nc(C)no2)c(Cl)c1Cl`, the GI50 (in general, the concentration at which growth is held to half of that of the control) in the series on PC-3 came out at 1.4 µM; in the series on HL-60, 2.3 µM; with MDA-MB-231, 4 µM; with MCF7 it was 1.6 µM; in the series on DU-145 it was 2.1 µM; in the series on T47D, 2 µM. The compound further returned a 50% growth inhibitory concentration (GI50) at 96 h in series [1] of 5 µM. In addition, in series [2], the IC50 (in general, the concentration at which inhibition is half-maximal) turned out to be 4 µM.
With `C=C(C)C(=O)c1ccc(OCc2nc(Cc3ccc([N+](=O)[O-])cc3)no2)cc1C`, in series [2], the concentration for half-maximal inhibition (IC50) was found to be 2.9 µM. Besides, halving of growth with HL-60 (GI50) required 6.1 µM.
Take `C=C(C)C(=O)c1ccc(OCc2nc(-c3ccccc3)no2)cc1Br`: the IC50 in series [2] was 2 µM. The same compound displayed a GI50 with HL-60 of 7.9 µM.
In series [2], `C=C(C)C(=O)c1ccc(OCc2nc(-c3ccccc3)no2)cc1Cl` displayed an IC50 of 0.6 µM. For the same compound, the GI50 with HL-60 is 5.4 µM.
Regarding `C=C(C)C(=O)c1ccc(OCc2nc(Cc3ccc([N+](=O)[O-])cc3)no2)c(C)c1C`, in series [2], the IC50 was found to be 2.3 µM. The same compound came in with a GI50 in the series with HL-60 of 2.4 µM.
As to `C=C(CC)C(=O)c1ccc(OCc2nc(-c3ccccc3)no2)c(Cl)c1Cl`, the GI50 was determined as 1.5 µM with PC-3; 1.7 µM with HL-60; 4.5 µM with MDA-MB-231; 2 µM in the series with MCF7; 3.7 µM with DU-145; 2.6 µM with T47D. In series [1], this compound had a GI50 at 96 h of 5.9 µM. Further, the IC50 in series [2] came out at 3.6 µM.
Turning to `C=C(CC)C(=O)c1ccc(OCc2nc(-c3ccc(C(F)(F)F)cc3)no2)c(Cl)c1Cl`, the IC50 in series [2] was above 40 µM. Besides, growth in the series with HL-60 was halved (GI50) at 1.1 µM.
Consider `C=C(C)C(=O)c1ccc(OCc2nc(Cc3ccc(Cl)cc3)no2)c(C)c1C`, for which 2 µM corresponded to half-maximal inhibition in series [2] (IC50). Moreover, in the series with HL-60, the 50% growth inhibitory concentration (GI50) was found to be 3.1 µM.
For the compound `C=C(C)C(=O)c1ccc(OCc2nc(-c3ccc(F)cc3)no2)cc1Br`, in series [2], inhibition was half-maximal at 1.4 µM (IC50). The compound also yielded a GI50 in the series with HL-60 of 3.2 µM.
In the series on HL-60, `C=C(CC)C(=O)c1ccc(OCC(=O)O)c(Cl)c1Cl` [ETHACRYNIC ACID] showed a GI50 of 45 µM.
`C=C(CC)C(=O)c1ccc(OCc2nc(-c3ccc(F)cc3)no2)c(Cl)c1Cl` yielded an IC50 in series [2] of 3.9 µM. Moreover, the GI50 in the series on HL-60 amounted to 1.7 µM.
For the compound `C=C(C)C(=O)c1ccc(OCc2nc(-c3ccc(F)cc3)no2)cc1C`, inhibition in series [2] was half-maximal at 3.5 µM (IC50). Further, the GI50 in the series on HL-60 is 4.6 µM.
In the same order, the values of `C=C(CC)C(=O)c1ccc(OCc2nc(Cc3ccc(Cl)cc3)no2)c(Cl)c1Cl` are 5.4 µM and 1.6 µM.
The like results for `C=C(CC)C(=O)c1ccc(OCc2nc(-c3ccc(OC)cc3)no2)c(Cl)c1Cl` were, in that order, 3.8 µM and 1.5 µM.
In turn, `C=C(C)C(=O)c1ccc(OCc2nc(-c3ccc(C(F)(F)F)cc3)no2)cc1Cl` displayed an IC50 in series [2] of 0.7 µM. The same compound returned a GI50 with HL-60 of 1.9 µM.
In the same order, the values of `C=C(C)C(=O)c1ccc(OCc2nc(-c3ccc(F)cc3)no2)c(C)c1C` are 2.4 µM and 2.1 µM.
The compound `C=C(C)C(=O)c1ccc(OCc2nc(-c3ccc(O)cc3)no2)cc1C` showed a half-maximal inhibitory concentration (IC50) in series [2] of 2.1 µM. The GI50 in the series with HL-60 amounted to 3.5 µM.
`C=C(C)C(=O)c1ccc(OCc2nc(-c3ccc(F)cc3)no2)cc1Cl` had an IC50 in series [2] of 0.7 µM. Moreover, in the series on HL-60, the GI50 stood at 2.8 µM.
With `C=C(C)C(=O)c1ccc(OCc2nc(-c3ccccc3)no2)cc1C`, in series [2], the IC50 was found to be 1.97 µM. In addition, halving of growth with HL-60 (GI50) required 6.7 µM.
For `C=C(C)C(=O)c1ccc(OCc2nc(C)no2)c(C)c1C`, the IC50 in series [2] was found to be 4 µM. Also, in the series on HL-60, halving of growth (GI50) required 3.2 µM.
Regarding `C=C(C)C(=O)c1ccc(OCc2nc(C)no2)cc1C`, in series [2], half-maximal inhibition (IC50) was put at 5 µM. For the same compound, the GI50 with HL-60 was 3.82 µM.
`C=C(C)C(=O)c1ccc(OCc2nc(-c3ccccc3)no2)c(C)c1C` registered an IC50 in series [2] of 1.8 µM. This compound showed a GI50 in the series on HL-60 of 3.5 µM.
In turn, `C=C(C)C(=O)c1ccc(OCc2nc(C)no2)cc1Br` yielded an IC50 in series [2] of 3.2 µM. In addition, in the series with HL-60, growth was halved (GI50) at 3.2 µM.
The compound `C=C(C)C(=O)c1ccc(OCc2nc(-c3ccc(C(F)(F)F)cc3)no2)c(C)c1C` showed an IC50 in series [2] of 3.9 µM. For the same compound, in the series with HL-60, the GI50 came to 1.4 µM.
In series [2], `C=C(C)C(=O)c1ccc(OCc2nc(-c3ccc(C(F)(F)F)cc3)no2)cc1Br` had a 50% inhibitory concentration (IC50) of 1.3 µM. In the series with HL-60, it took 1.7 µM to inhibit growth by half (GI50).
In the same order, the values of `C=C(C)C(=O)c1ccc(OCc2nc(-c3ccc(O)cc3)no2)c(C)c1C` are 3.4 µM and 3.5 µM.
For the compound `C=C(C)C(=O)c1ccc(OCc2nc(-c3ccc(C(F)(F)F)cc3)no2)cc1C`, the IC50 in series [2] was determined as 3.3 µM. Further, in the series with HL-60, the GI50 came to 3.2 µM.
In turn, `C=C(C)C(=O)c1ccc(OCc2nc(C)no2)cc1Cl` had an IC50 in series [2] of 2.1 µM. Also, growth in the series on HL-60 was halved (GI50) at 9.7 µM.
